# Experimental data: the RNAGym collection of RNA variant scans (doi:10.1126/science.aae0568)
# Variants at the floor of the assay were thinned out.
# B1: tRNA (parent)
# chain: GUUCCGUUGGCGUAAUGGUAACGCGUCUCCCUCCUAAGGAGAAGACUGCGGGUUCGAGUCCCGUACGGAACG
# Variants of: B1
# Assay: yeast fitness relative to wild type (ratio to wild type); higher = fitter; tRNA-Arg(CCU), competitive growth, 37 C, YPD
# How it was run: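 Changes in genotype frequencies gave Darwinian fitness relative to wild type. Frequencies were read by 100-nucleotide paired-end sequencing of gene amplicons before and after pooled Saccharomyces cerevisiae strains, carrying tRNA-Arg(CCU) gene variants at the native locus, were competed in YPD at 37°C for 24 hours in six replicates. A genotype was kept only with ≥ 100 starting reads, and estimates < 0.5 were set to 0.5.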
row,Variant,yeast fitness
1,GAUCCGUUGGCGUAAUGGUAACACGUCUCCCUCCUAAGGAGAAGACUGCGGGUUCGAGUCCCGUACGGAACG,0.867
2,GAUCCGUUGGCGUAAUGGUAACGCGUCUCCCUCGUAAGGAGAAGACUGCGGGUUCGAGUCCCGUACGGAACG,0.604
3,GAUCCGUUGGCGUAAUGGUAACGCGUCUCCCUGCUAAGGAGAAGACUGCGGGUUCGAGUCCCGUACGGAACG,0.714
4,GAUCCGUUGGCGUAAUGGUAACGCGUCUCCCUCCUAAGGAGAAGACUGCCGGUUCAGGUCCCGUACGGAACG,≤ 0.5
5,GAUCCGUUGGCGUAAUGGUAACGCGUCUCCCUCCUAAGGAGAAGACUGCGGGUUCGAGUCCCGUACGCAACG,0.671
6,GAUCCCUUGGCGUCAUGGUAACGCGUCUCCCUCCUAAGGAGAAGACUGCGGGUUCGAGUCCCGUACGGAACG,≤ 0.5
7,GAUCCGUUGGCCUAAUGGUAACGCGUCUCCCUCCUCAGGAGAAGACUGCGGGUUCGAGUCCCGUACGGAACG,≤ 0.5
8,GAUCCGUUGGCGCAAUGGUGCCGCGUCUCCCUCUUGAGGAGAAGACUGCGGGUUCGAGUCCCGUACGGAACG,≤ 0.5
9,GAACCGUUGGCGUAACGGUAACGUGUCUCCCUCCUAAGGAGAAGACUGCGGGUUCGAGUCCUGUACGGAACG,0.629
10,GAACCGUUGGCGUAAUGGUAACGCGACUCCCUCCUAAGGAGAAGACUGCGAGUUCGAGUCCCGUACGGAACG,≤ 0.5
11,GAUCCGUUGGCGUAAUGGUAACGCGUCUCCCUCAUAAGGAGAAGACGGGGGGUUCGAGUGCCGUACGGAACG,≤ 0.5
12,GAUCCGUUGGCGUAAUGGUAACGCGUCUCCCUCGUAAGGAGAAGACUGAAGGUUCGAGUCCCGUACGGAACG,0.517
13,GAUCCGUUAGCGAAAUGGUAACGAGUCUCCCUCCUAAGGAGGAGACUGCGGGUUUGAGUCCCGUACGGACCG,≤ 0.5
14,GAUCCGUUGGCGUAAUCGUAACGCGUCUCCCUCCUAAGGAGAAGACUGCGGGUUCGAGUCCCGUACGGAACG,0.603
15,GAUCCGUUGGCGUAAUGGUAACGCAUCUCCCUCCUAAGGAGAAGACUGCGGGUUCGAGUCCCGUACGAAACG,0.64
16,GAUCCGUGGGCGUAAUGGUAACGCGUCUCCCUACUAAAGAGAAGACUGCGGGUUCGAGUCCCGUACGGAACG,≤ 0.5
17,GAUCCGUUGGCGUAAUGGUAACGCGUCUCCCUCCUAAGGAGAAAACUGCGGGUUCGAGUCCCGUAUGGAACG,0.588
18,GAUCCGUUGGCGUAAUGGUAACGCGUCCCCCUCCUAAGGACAAGACUGCGGGUUCGAGUCCCGUAAGGAACG,≤ 0.5
19,GAUCCGUUGGCGUAAUCGUAACGUGUCUCCCUUCUGAGGAGAAGACUGCGGGUCCGAGUCCCGUACGGAACG,≤ 0.5
20,GAUCCGUAGGCGUAAUGGUAACGUGUCUCCCUCCUAAGGAGAAGACUGCGGGUUCGAGUCCCGUACGGAACG,≤ 0.5
21,GAUCCAUUGGGGUAAUGGUAACGCGUCUCCCUCCUAAGGAGAAGACUGUGGGUCCGACUCCCGUACGGAACG,≤ 0.5
22,GAUCCGUCGGCGUAAUGGUAACGCGUCUCCCUCCUAAGGAGAAGACAGCGGGUUCGAGUCCCGUACGCAACG,≤ 0.5
23,GAUCCCUUGGCGUAAUGGUAACGCGUCUCCCUCCUAAGGAGAAGACUGCGGGUUCGAGUCCCGUACGCAACG,≤ 0.5
24,GAUCCCUUGGCGUAAUGGUAACGCGUCUCCCUCCUAAAGAGAAGACUGCGGGUUCGAGUCCCGUACGGAACG,0.592
25,GAUCCGUUGGCGUAAUGGUAACGCGUCGCCCUCCUAAGGAGAAGACUGCGGGUUCGAGUCCCGUACAGAACG,≤ 0.5

row,Variant,yeast fitness
1,GAUCCGUUGGCGUAACGGUAACGCGUCUCACUCCUAAGGAGAAGACUGCGGGUUCGAGUCCCGUUCGGAACG,≤ 0.5
2,GAUCCCUUGGCGUAAUGGUAGCGCGUCUCCCCCCUAAGGAGAAGACUGCGGGUUCGAGGCCCGUAUGGACCG,≤ 0.5
3,GAUCCGUAGGGGUAAUGGUAACGCGUCUCGCUCCUAAGGAGAAGACUACGGGUUCGAGUCCCGUACGGAACG,≤ 0.5
4,GAUCCGUUGGCGUAAUGGUAACGCGUCUCCCACCUAAGGAGAAGACUGCGGGUUCGAGUCCCGAUCGGAACG,0.581
5,GAGCCGUUGGCGUAAUGGUAACGCGUCUGGCUCCUAAGGAGAAGAGUGCGGGUUCGAGUCCCGUACGGAGCG,≤ 0.5
6,GAUCCGUUGGCGGAAUGGUAACGCGUCUCCCUCCUAAGGAGAAGACUGCGGGUUCGAGUCCGGUACGGAACG,≤ 0.5
7,GAUCCGUUGGCGUAAUGGUAACGCGUCUCCCUCCUAAGGAGAAGACUGCAGGUUCGAGUCCCGUACGGAACG,0.858
8,GAUCCGUUGGCGUAAUGGUAACGCGUCUCCCCCCUGAGGAGAAGACUGCGGGUUCGAGUCCCGUACGGAACG,0.736
9,GAACCGUUGGCGUAAUGGUAACGGGUCUCCCUCCUAAGGAGAAGACUGCGGCUUCGAGUCCCGUACGGAACG,≤ 0.5
10,GAUCCGUUGGCAUAAUGGUAACGCGUCUCACUCCUAAGGAGAUGACUGCGGGUUCGGGUACCGUACAGAACG,≤ 0.5
11,GAUCCGUUGGCGUAAUCGUAACGCGUCUCCCUCCUAAGGAGAAGACUGCGGGUUCGAGUCCCGUACGGAUCG,0.572
12,GAUCCGUAGGCGUAAUGGUAACGCGUCUCCCUCCUAAGGAGAAGACAGCGGGUUCGAGUCCCGUACGGUACG,≤ 0.5
13,GAUCCGUUGGCGUAAGGGUAACGCGUCUCCCUCCUAAGGAGAAGACUGCGGGUUCGAGUCCCGUAUGGAACG,0.806
14,GAUCCGGUGGCGUAAUGGUAACGCGUCUCCCUCCUAAGGAGAAGACUGCGGGUUCGAGUCCCGUACGGAACG,0.847
15,GAUCCGUUGGCGUAAUGGUAACGCGUCUCCCUCCUAAGGAGAAGACUGCCGGUUCGAGCACCGUACGGAACG,0.877
16,GAUCCGUUGGCGUAAUGGUAACACGUCUGCCUCCUAAGGAGAAGACUGCGGGUUCGAGUCCCGUACGGAUCG,0.541
17,GAUCCGUUAGCGUAAUGGUAACGCGUCUCCCUCCUACGGAGCAGACUGCGGGUUCGAGUCCCGUACGAAACG,≤ 0.5
18,GAUCCGUUGGCGUAAUGGUAACGCGUCUCCAUCCUAAGGAGAAGACUGCGGGUUCGGGUCCCGUACGGAACG,0.555
19,GAUCCGUUGGCGUAAUGGUAACGCGUCUCCCUCCUAAGGAGAAGACUGCGGGUUCGAGUCUCGUACGGACCG,0.585
20,GAUCCGUGGGCGUAAUGGUAAUGCGUCUCCCCGCUAAAGAGAAGACUGCGGGUUCGAGUCCCGUACGGAACG,≤ 0.5
21,GAUCCGUUGGCGUAAUGGUAACGCGUCUCCGUCCUAAGGAGAAGACUGCGGGUUCGAGUCGCGUACGGAACG,≤ 0.5
22,GAUCCGUUGGCGUAAUGGUAACGCGUCUCCCUCCUAAGGAGAAGACUGCGGGUUCGAGUGCCGUACGGAACG,0.666
23,GAUCCGUUGGCGGAAUGGUAACGCGUCUCCCUCCUAAGGCCAAGACUGCGGGUUCGGGUCCCCUUCGGAACG,≤ 0.5
24,GAUCCGUUGGCGUAAUGGUAACGCGUCUCCCUCCUAAGGAGAAGACUCCGGGUUCGAGUCCCGUACGGAACG,0.92
25,GAUCCGUUGGCGUAAUGGUAACGCGUCUCCCACCUAUGGAGAGGACUGCGGGUUCGAGUCCCGUACGGAACG,≤ 0.5

row,Variant,yeast fitness
1,GAUCCGUUGGCGUAAUGGUAACGCGUCUCCCUCGUAAGGAGAAGACUGCGGGUUCGAGUCCCGCACGGAACG,≤ 0.5
2,GAUCCGUUGGCGUAAUGGUAACGCGUCUCCCACCUAAGGAGAAGACUGCGGGUUCGAGUCCCGUACGGAACG,0.72
3,GAUCCGUUGGCGUAAUGGUAACGCGUCUCCCUCCUAAGGAGAAGACUGCGGGUUCGAGUUCAGUACGGAACG,≤ 0.5
4,GAUCCGAUGGCGUAUUGGUAACGCGUCUCCCUCCUAAGGAGAAGACUGCGGGUUCGAGUCCCGUACGGAACG,≤ 0.5
5,GAGCCGUUGGAGUAACGGUAAGGCGUCUCCCUCCUAAGGAGAAGACUGCGGGUUCGCGUCCCGUACGGAACG,≤ 0.5
6,GAUCCGUUGGCGUAAGGGUAACGCGUCUCCCUCCUAAGGAGAAGACUGGGGGUUCGAGUCCCGUACGGAACG,0.705
7,GAUCCGUAGGCAUAAUGGUAACGCGUCUCUCUCCUAAGGAGAAGACUGCGGGUUCGAGUCCCGUACGGAACG,≤ 0.5
8,GAUCCGUUCGCGAAGUGGUAACGCGUCUCCCUACUAUGGAGAAGACUGCCGGUUCGAGUCUCGUACGGUACG,≤ 0.5
9,GAUCCGUCGGCGCAAUGGUAACGCGUCUCCCUCCUAAGGAGCAGACUGCGGGUUCGAGUCCCGUACGGAACG,≤ 0.5
10,GAUCCGUUGGCGUAAUGGUAACGCGUCUCCCUCCUAAGGAGAAGACUGAGGGUUCGAGUCGCGUACGGAACG,0.505
11,GAUCCGUUGGCUUAAUGGUAACACGUCUCCCUCCUUAGGAGAAGACUGCGGGUUCGACUUCCGUACGGAACG,≤ 0.5
12,GAUCCGUUGGCGUAAGGGUAACGCGUCUCCCUCCUAAGGAGAAGACUGCGGGUUCGAGUCCCGUACGGAACG,1.03
13,GAUCCGUCGGCAUAAUGGUAACGCGUCUCCCUCCUAAGGAGUAGACUGCGGGUUCGAGUCCCGUACGGAACG,≤ 0.5
14,GAUCCGUUGGCGCAAUGGUAACGCGUCUCCCUCCUAAAGAGAAGACUGCGGGUUCGAGUCCCGUACGGAACG,≤ 0.5
15,GAUCCCUUGGCGUAACGGUAACGUGUCUCCCUCCUAAGGAGAAGAGUGAGGGUUCGAGUCUCGUACGGAACG,≤ 0.5
16,GAUCCGUUGGCGUAAUGGUAACGCGUCUCCAUCCUAAGGAGAAGACCGCGGGUUCGAGUCCCGUACGGUACG,≤ 0.5
17,GAUCCGUUGGCGUAAUCGUAAGGCGUCUCCCUCCUAAGGCGAAGACUGCGGGUUCGAGUCCCGUACGGAACG,≤ 0.5
18,GAUCCGUUGGCGUAAUGGAAACGCGUCUCCCUCCUAAGGAGAAAACUGCGGGUUCGAGUCCCGUACGGAACG,0.544
19,GAUCCGUUGGCGUAAUGGUAACGCGUCUCCCUCCUAAGGAGAAGACUGCGGGUUCGAGUCCUGUACGGAACG,0.899
20,GAUCCGUUGGCGUAAUGGUAACGCGUCUCCCUGCUUAGGAGAAAACUGCGGGUUCGAGCCCCGUACGGAACG,0.554
21,GAUCCGUUGGCGUAAUGGUAACGCGUCUCCCUCCUAAGGAGAACACUGCGGGUUAGAGUCCCGUACGGAACG,≤ 0.5
22,GAUCCGUUAGCGUAAUGGUAACGCGUCUCCCUCCUACGGAGCAGACUGCGGGUUCGAGUCGCGUACGGAACG,≤ 0.5
23,GAUCCGUUAGCGAAAUGGUAACGCGUCUCCCUCCUAAGGAGAAGACUGCGGGUUCGAGUCCCGUACGGAACG,0.645
24,GAUCCACUGGCGUACUGGUAACGCGUCUGCCUUCUAAGGAGAAGACUGCGGGUUCGAGUCCCGUACGUAACG,≤ 0.5
25,GAUCCGUUGGCAUAAUAGUGCCGCGUCUACCUCCUAAGGAGAAGACUGCGGGUUCGAGUCCCGUACGGUACG,≤ 0.5
